Data from ChEMBL document CHEMBL5705890, “Antitumor activity of an allosteric inhibitor of centromere-associated protein-E” (Proc Natl Acad Sci U S A, 2010).

Legend:
[1] = target: Centromere-associated protein E (Mus musculus, UniProt Q6RT24); experiment: Binding affinity to wild-type mouse CENP-E assessed as inhibition constant
[2] = tested on: 786-0; experiment: Anticancer activity against human 786-0 cells assessed as cell growth inhibition measured after 72 hrs by DAPI staining based analysis; type: functional
In short: (§1)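 Cells were seeded and, after 24 h, DNA content was read as T0. Cells were then exposed to varying drug concentrations for a further 72 h (T72). Fixed cells were DAPI-stained and DNA content measured by automated imaging. T72 values were normalized to T0. GI50 is the concentration giving 50% growth inhibition between T0 and Ymax, obtained by curve fitting.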

[3] = tested on: ARH-77; experiment: Anticancer activity against human ARH-77 cells assessed as cell growth inhibition measured after 72 hrs by DAPI staining based analysis; type: functional; in short: as §1
[4] = tested on: BT-474; experiment: Anticancer activity against human BT-474 cells assessed as cell growth inhibition measured after 72 hrs by DAPI staining based analysis; type: functional
In short: (§2)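 Cells were seeded, and DNA content at 24 h after seeding (T0) was read by imaging of fixed, DAPI-stained cells. Cells were then exposed to a range of drug concentrations for a further 72 h (T72) and DNA content was read again. T72 values were normalized to T0, and GI50 was taken from curve fits as the concentration giving 50% growth inhibition relative to T0 and Ymax.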

[5] = Anticancer activity against human CML-T1 cells assessed as cell growth inhibition measured after 72 hrs by DAPI staining based analysis; type: functional; in short: as §2
[6] = tested on: DB; experiment: Anticancer activity against human DB cells assessed as cell growth inhibition measured after 72 hrs by DAPI staining based analysis; type: functional
In short: (§3)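 Cells seeded, DAPI-stained DNA content of fixed cells read by imaging 24 h after seeding (T0), and again after a further 72 h exposure to a range of drug concentrations (T72). T72 values were normalized to T0. Curve fits gave the concentration producing 50% growth inhibition relative to T0 and Ymax (GI50).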

[7] = tested on: DU-145; experiment: Anticancer activity against human DU-145 cells assessed as cell growth inhibition measured after 72 hrs by DAPI staining based analysis; type: functional; in short: as §3
[8] = tested on: LS-1034; experiment: Anticancer activity against human LS1034 cells assessed as cell growth inhibition measured after 72 hrs by DAPI staining based analysis; type: functional
[9] = tested on: NCI-H146; experiment: Anticancer activity against human NCI-H146 cells assessed as cell growth inhibition measured after 72 hrs by DAPI staining based analysis; type: functional
[10] = tested on: NCI-H508; experiment: Anticancer activity against human NCI-H508 cells assessed as cell growth inhibition measured after 72 hrs by DAPI staining based analysis; type: functional
[11] = tested on: OVCAR-3; experiment: Anticancer activity against human OVCAR-3 cells assessed as cell growth inhibition measured after 72 hrs by DAPI staining based analysis; type: functional
[12] = tested on: RPMI-6666; experiment: Anticancer activity against human RPMI-6666 cells assessed as cell growth inhibition measured after 72 hrs by DAPI staining based analysis; type: functional
[13] = tested on: RPMI-8226; experiment: Anticancer activity against human RPMI-8226 cells assessed as cell growth inhibition measured after 72 hrs by DAPI staining based analysis; type: functional
[14] = tested on: SK-MEL-28; experiment: Anticancer activity against human SK-MEL-28 cells assessed as cell growth inhibition measured after 72 hrs by DAPI staining based analysis; type: functional
[15] = tested on: SK-MEL3; experiment: Anticancer activity against human SK-MEL3 cells assessed as cell growth inhibition measured after 72 hrs by DAPI staining based analysis; type: functional
[16] = tested on: SNU-423; experiment: Anticancer activity against human SNU-423 cells assessed as cell growth inhibition measured after 72 hrs by DAPI staining based analysis; type: functional
[17] = tested on: SW1783; experiment: Anticancer activity against human SW1783 cells assessed as cell growth inhibition measured after 72 hrs by DAPI staining based analysis; type: functional
[18] = tested on: SW1990; experiment: Anticancer activity against human SW1990 cells assessed as cell growth inhibition measured after 72 hrs by DAPI staining based analysis; type: functional
[19] = tested on: SW48; experiment: Anticancer activity against human SW48 cells assessed as cell growth inhibition measured after 72 hrs by DAPI staining based analysis; type: functional
[20] = tested on: SW872; experiment: Anticancer activity against human SW872 cells assessed as cell growth inhibition measured after 72 hrs by DAPI staining based analysis; type: functional
[21] = tested on: 5637; experiment: Anticancer activity against human 5637 cells assessed as cell doubling measured for 72 hrs by DAPI staining based analysis; type: functional
[22] = tested on: BHT-101; experiment: Anticancer activity against human BHT-101 cells assessed as cell doubling measured for 72 hrs by DAPI staining based analysis; type: functional
[23] = Anticancer activity against human BM-1604 cells assessed as cell doubling measured for 72 hrs by DAPI staining based analysis; type: functional
[24] = tested on: BV-173; experiment: Anticancer activity against human BV-173 cells assessed as cell doubling measured for 72 hrs by DAPI staining based analysis; type: functional
[25] = tested on: COLO 205; experiment: Anticancer activity against human COLO 205 cells assessed as cell doubling measured for 72 hrs by DAPI staining based analysis; type: functional
[26] = tested on: HCT-15; experiment: Anticancer activity against human HCT-15 cells assessed as cell doubling measured for 72 hrs by DAPI staining based analysis; type: functional
[27] = tested on: HN5; experiment: Anticancer activity against human HN5 cells assessed as cell doubling measured for 72 hrs by DAPI staining based analysis; type: functional
[28] = tested on: HOS; experiment: Anticancer activity against human HOS cells assessed as cell doubling measured for 72 hrs by DAPI staining based analysis; type: functional
[29] = tested on: MV4-11; experiment: Anticancer activity against human MV4-11 cells assessed as cell doubling measured for 72 hrs by DAPI staining based analysis; type: functional
[30] = tested on: NCI-H630; experiment: Anticancer activity against human NCI-H630 cells assessed as cell doubling measured for 72 hrs by DAPI staining based analysis; type: functional
[31] = tested on: NCI-H747; experiment: Anticancer activity against human NCI-H747 cells assessed as cell doubling measured for 72 hrs by DAPI staining based analysis; type: functional
[32] = tested on: OVCAR-5; experiment: Anticancer activity against human OVCAR-5 cells assessed as cell doubling measured for 72 hrs by DAPI staining based analysis; type: functional
[33] = tested on: SAOS-2; experiment: Anticancer activity against human SAOS-2 cells assessed as cell doubling measured for 72 hrs by DAPI staining based analysis; type: functional
[34] = Anticancer activity against human SCC-13 cells assessed as cell doubling measured for 72 hrs by DAPI staining based analysis; type: functional
[35] = tested on: SCC-9; experiment: Anticancer activity against human SCC-9 cells assessed as cell doubling measured for 72 hrs by DAPI staining based analysis; type: functional
[36] = tested on: SK-UT-1; experiment: Anticancer activity against human SK-UT-1 cells assessed as cell doubling measured for 72 hrs by DAPI staining based analysis; type: functional
[37] = tested on: SW48; experiment: Anticancer activity against human SW48 cells assessed as cell doubling measured for 72 hrs by DAPI staining based analysis; type: functional
[38] = tested on: SW872; experiment: Anticancer activity against human SW872 cells assessed as cell doubling measured for 72 hrs by DAPI staining based analysis; type: functional
[39] = tested on: HCT-116; experiment: Antitumor activity against human HCT-116 cells in xenograft model assessed as difference between median time to endpoint time of treated versus control group at 62.5 mg/kg; type: functional
[40] = tested on: A549; experiment: Antitumor activity against human A549 cells in xenograft model assessed as difference between median time to endpoint time of treated versus control group at 62.5 mg/kg; type: functional

Chain of Centromere-associated protein E (Q6RT24 whole entry): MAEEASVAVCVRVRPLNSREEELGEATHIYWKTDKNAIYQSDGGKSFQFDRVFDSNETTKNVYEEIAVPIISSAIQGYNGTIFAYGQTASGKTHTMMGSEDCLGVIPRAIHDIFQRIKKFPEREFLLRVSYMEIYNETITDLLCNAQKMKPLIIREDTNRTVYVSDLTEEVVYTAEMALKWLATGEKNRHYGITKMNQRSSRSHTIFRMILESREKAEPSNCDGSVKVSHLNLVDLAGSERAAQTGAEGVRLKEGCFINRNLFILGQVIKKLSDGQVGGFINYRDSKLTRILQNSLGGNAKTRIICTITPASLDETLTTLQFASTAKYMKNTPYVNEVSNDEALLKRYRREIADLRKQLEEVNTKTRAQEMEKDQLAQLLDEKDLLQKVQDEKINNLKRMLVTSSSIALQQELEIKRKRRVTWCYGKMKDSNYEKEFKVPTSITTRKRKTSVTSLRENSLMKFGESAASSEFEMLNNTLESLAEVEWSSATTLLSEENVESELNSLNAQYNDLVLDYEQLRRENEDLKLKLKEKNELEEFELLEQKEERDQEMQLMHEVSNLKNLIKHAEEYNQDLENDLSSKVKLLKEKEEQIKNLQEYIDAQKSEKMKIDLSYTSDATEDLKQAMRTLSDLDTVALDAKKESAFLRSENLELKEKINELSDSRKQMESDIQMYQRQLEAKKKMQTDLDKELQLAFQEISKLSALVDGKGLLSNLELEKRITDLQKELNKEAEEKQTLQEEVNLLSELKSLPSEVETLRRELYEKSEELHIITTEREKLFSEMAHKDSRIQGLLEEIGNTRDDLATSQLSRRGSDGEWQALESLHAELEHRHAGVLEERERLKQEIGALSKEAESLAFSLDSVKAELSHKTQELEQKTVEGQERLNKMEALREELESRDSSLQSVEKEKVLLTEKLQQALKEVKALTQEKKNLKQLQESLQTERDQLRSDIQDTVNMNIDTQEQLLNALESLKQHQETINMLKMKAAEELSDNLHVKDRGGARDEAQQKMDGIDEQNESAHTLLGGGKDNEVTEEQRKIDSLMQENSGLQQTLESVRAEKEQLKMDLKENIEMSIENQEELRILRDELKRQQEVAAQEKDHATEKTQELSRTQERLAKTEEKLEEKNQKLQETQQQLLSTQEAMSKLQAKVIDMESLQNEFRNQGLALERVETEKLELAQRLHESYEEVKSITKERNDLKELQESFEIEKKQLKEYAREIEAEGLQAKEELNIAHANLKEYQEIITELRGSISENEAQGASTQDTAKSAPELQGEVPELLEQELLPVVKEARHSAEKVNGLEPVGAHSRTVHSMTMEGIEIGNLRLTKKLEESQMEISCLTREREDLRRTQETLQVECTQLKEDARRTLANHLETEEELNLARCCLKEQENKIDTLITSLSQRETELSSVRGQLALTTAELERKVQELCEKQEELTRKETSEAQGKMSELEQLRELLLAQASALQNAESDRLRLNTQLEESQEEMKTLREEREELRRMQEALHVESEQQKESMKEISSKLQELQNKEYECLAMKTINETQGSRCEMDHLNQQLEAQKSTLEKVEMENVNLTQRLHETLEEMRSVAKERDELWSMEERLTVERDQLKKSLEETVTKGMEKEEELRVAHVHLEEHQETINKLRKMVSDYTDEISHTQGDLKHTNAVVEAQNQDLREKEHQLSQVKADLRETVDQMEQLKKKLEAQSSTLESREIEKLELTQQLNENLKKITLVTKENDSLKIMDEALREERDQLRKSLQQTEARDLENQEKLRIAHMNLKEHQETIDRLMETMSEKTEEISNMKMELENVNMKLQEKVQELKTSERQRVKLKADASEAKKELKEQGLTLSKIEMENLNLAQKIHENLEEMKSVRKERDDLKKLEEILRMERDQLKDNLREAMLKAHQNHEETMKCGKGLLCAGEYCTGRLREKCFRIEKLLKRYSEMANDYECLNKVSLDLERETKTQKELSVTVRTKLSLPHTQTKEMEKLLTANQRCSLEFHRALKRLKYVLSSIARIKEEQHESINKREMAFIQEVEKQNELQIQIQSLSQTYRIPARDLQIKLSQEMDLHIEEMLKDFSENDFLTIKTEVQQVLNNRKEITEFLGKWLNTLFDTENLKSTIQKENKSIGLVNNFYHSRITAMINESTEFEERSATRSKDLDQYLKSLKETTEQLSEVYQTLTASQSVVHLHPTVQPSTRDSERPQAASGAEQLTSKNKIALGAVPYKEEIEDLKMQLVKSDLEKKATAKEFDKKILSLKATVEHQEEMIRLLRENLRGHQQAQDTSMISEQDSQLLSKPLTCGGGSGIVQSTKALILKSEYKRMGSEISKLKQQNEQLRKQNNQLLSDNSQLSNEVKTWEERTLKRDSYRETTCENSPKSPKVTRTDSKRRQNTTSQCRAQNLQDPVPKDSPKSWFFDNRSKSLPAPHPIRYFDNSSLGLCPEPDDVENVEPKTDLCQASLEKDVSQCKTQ

Which Ki [1] does the source give for `CC(C)Oc1ccc(C(=O)N[C@H](CNC(=O)CN(C)C)Cc2ccc(-c3cn4cccc([C@H](C)O)c4n3)cc2)cc1Cl` [GSK-923295A] here?
The Ki was 67 nM.

And the GI50 [2]?
Its GI50 is 45 nM.

And the GI50 [3]?
Its GI50 is 34 nM.

What about the GI50 [4] of the same molecule?
Its GI50 is 110 nM.

And the GI50 [5]?
The GI50 was 13 nM.

What about the GI50 [6] of the same molecule?
Its GI50 is 21 nM.

And the GI50 [7]?
The GI50 was 23 nM.

And the GI50 [8]?
Its GI50 is 97 nM.

What about the GI50 [9] of the same molecule?
Its GI50 is 5230 nM.

And the GI50 [10]?
Its GI50 is 32 nM.

And the GI50 [11]?
The GI50 was 42 nM.

What about the GI50 [12] of the same molecule?
Its GI50 is 88 nM.

And the GI50 [13]?
The GI50 was 27 nM.

And the GI50 [14]?
The GI50 was 31 nM.

What about the GI50 [15] of the same molecule?
Its GI50 is 30 nM.

And the GI50 [16]?
Its GI50 is 34 nM.

And the GI50 [17]?
The GI50 was 34 nM.

And the GI50 [18]?
The GI50 was 127 nM.

And the GI50 [19]?
The GI50 was 25 nM.

And the GI50 [20]?
Its GI50 is 37 nM.

And the Activity [21]?
The Activity was 1.43.

And the Activity [22]?
Its Activity is 2.09.

What about the Activity [23] of the same molecule?
Its Activity is 2.38.

And the Activity [24]?
Its Activity is 2.16.

What about the Activity [25] of the same molecule?
Its Activity is 3.3.

What about the Activity [26] of the same molecule?
The Activity was 4.01.

And the Activity [27]?
The Activity was 3.38.

And the Activity [28]?
The Activity was 3.65.

What about the Activity [29] of the same molecule?
The Activity was 1.79.

What about the Activity [30] of the same molecule?
Its Activity is 2.04.

What about the Activity [31] of the same molecule?
Its Activity is 2.19.

And the Activity [32]?
Its Activity is 2.84.

And the Activity [33]?
Its Activity is 1.5.

What about the Activity [34] of the same molecule?
The Activity was 3.39.

And the Activity [35]?
The Activity was 1.95.

And the Activity [36]?
Its Activity is 2.88.

And the Activity [37]?
The Activity was 2.44.

And the Activity [38]?
Its Activity is 2.43.

What about the Time [39] of the same molecule?
The Time was -2.8 days.

And the Time [40]?
Its Time is 3.7 days.
